Measurements from the EternaBench riboswitch data.

Test system: MS2 coat protein
Test: apparent Kd, MS2 coat protein; higher = weaker binding; RNA-MaP array; FMN 200 µM where present
In short: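 Designs on Illumina sequencing-chip clusters, transcribed by stalled E. coli RNA polymerase, were exposed to SNAP-549-labelled MS2 coat protein in doubling steps from 0.7 or 1.5 nM up to 3 µM, without and then with constant ligand. The buffer held 100 mM Tris-HCl pH 7.5, 80 mM KCl, 4 mM MgCl2, BSA, DTT, yeast tRNA and Tween-20. Apparent Kd values are medians of filtered per-cluster binding-curve fits to green signal normalised to red-channel RNA signal and control-cluster median Fmax.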

[1] = designed as: ON switch for flavin mononucleotide, no ligand
[2] = ligand present: flavin mononucleotide, designed as: ON switch for flavin mononucleotide
[3] = designed as: OFF switch for flavin mononucleotide, no ligand
[4] = ligand present: flavin mononucleotide, designed as: OFF switch for flavin mononucleotide

Sequence	apparent Kd [1]	apparent Kd [2]	apparent Kd [3]	apparent Kd [4]
AACCUAAAACAGAAGGCCAAAUACAUGAGGAUCACCCAUGUCGAAUCAUGGAGGAUAUGUUAUUAAUUACUCGCAGAUGAGUGC	0.07 µM	0.00749 µM		
UACAUUAACAUGAGGAUCACCCAUGUUGGCCAGUCUCACACCAGAAGGCACGUAGAGCACAACAGUGAGGAUAUGGGUGACAUA	0.218 µM	0.0987 µM		
GCGGUCAACGUAGGAUAUCUUCAGCCGCAGCGCAUUGCUGUACAUGAGGAUCACCCAUGUCCUGGAGAGAAGGACGGACUGCAA	0.145 µM	0.0232 µM		
AAAAAAAAAAGUCAGGAUAUACAAAUUUUUACAUGAGGAUCACCCAUGUUAAAGAAAAAAAAAAAGUAGAAGGGACAAAAAAAAAA	0.0251 µM	0.0149 µM		
GAGCGGCGUACAGGAUAUCCUACAUGAGGAUCACCCAUGUCACAUUUACACGAGAACGUGUACGAGGAGAAGGGUGGGUUCGUG	0.287 µM	0.588 µM		
UUAUGAGCGAUAGGAUAUACUGAGAUUGAAUGGGUAGAAGGAUCAAUUGUGUGGAAGACAUGAGGAUCACCCAUGUUACGGGCC	0.104 µM	0.337 µM		
UGUCGGAGCAGAGGAUAUACAUGAGGAUCACCCAUGUAAUAAAGUGAAGCCUGGAAACAGGCAAUGUAGAAGGUUGCUCCGACA			0.0072 µM	0.0315 µM
GCCAUCGCAUGAGGAUAUGCUCGGGUUUCCCGAGCAGAAGGCAUGUAAUAAAACAUGAGGAUCACCCAUGUAGUUAAGAUGGCA	0.00829 µM	0.00536 µM		
UACAUUACUUAGAAGGGAUAUAUAUAAUUUUAGUCAGGAUAUAGAUACAGUACAACAUGAGGACAUGAGGAUCACCCAUGUAUU	0.0298 µM	0.0208 µM		
GUCAUCUCAUGAGGAUAUGCUCGGGUUUCCCGAGCAGAAGGCAUGUCAUACAUGAGGAUCACCCAUGUUGACAUUAAGAUUGUA	0.00478 µM	0.00504 µM		
AGAAAUUAGUGAGGAUAUGCAUAAUAUUUAGCUGCAGAAGGCACGGACCACAAGACAUGAGGAUCACCCAUGUGGAAUAUAGAU			0.0201 µM	0.0234 µM
UGUGAGUUGAUGUUAGAUAGGAGAACAUGAGGAUCACCCAUGUAGGAUAUUCAAAGACGAAGAUAGAAGAAGGACAUAGGUAUC			0.0248 µM	0.0662 µM
AAUAUGAGCUGGAAUAACCUAGAAACAUGAGGAUCACCCAUGUAGGAUAUCAGCACGAUAAGUGCUGAGAAGGACAACCAGCUC			0.0143 µM	0.0152 µM
UUGUACAUUCGAGGAUAUCGGAGAGAGAUCAUUCGAGAAGGCGAUUCAUGAUGUAUUAUCCUGGACAUGAGGAUCACCCAUGUA	0.111 µM	0.0659 µM		
AUCAGCUCGUCAGGAUAUACGUCACUGCGUCAGAAGUGUGGUAAGAUCACAUGAGGAUCACCCAUGUAGAAGGGACGAGCUGAU			0.0234 µM	0.253 µM
GUUUUGGGAGGAUAUAUGUGGAUUAUUUUUAUAUGUUAUUUACAUGAGGAUCACCCAUGUAGAAGGUCUAGAGC			0.163 µM	0.249 µM
ACUUCUAAGCAGAAGGCAGUCAUAGCAUUCGUCAUGUAGACAUGAGGAUCACCCAUGUAUAGUGCUGAGGAUAUGCUUGGAUAG			0.0118 µM	0.0107 µM
UUUUAACAUGAGGAUCACCCAUGUGAGGAUAUCGAAAUUUAUAUUAAUAUUAUUAUAUCGAGAAGGCACAUUUU			0.0923 µM	0.0913 µM
AUUACAUGAGGAUCACCCAUGUACGGCACGUUUCAAAACACUGAGGAUAUACGAUAUGUAGGAACGUAGAAGGCAGUGGGUGCA	0.0997 µM	0.034 µM		
CGGCGGAAAGGAUAUGCAGUUAUAUCAAAAUGUGGGCCACGACAUGAGGAUCACCCAUGUAGAAGGUUCAGCCG			0.016 µM	0.0134 µM
CGCACUAUACAUGAGGAUCACCCAUGUUAUUAUGAGAUAGUCAGAAGGCAUUGUUUGUGAAAUUAUGAGGAUAUGAAUAGUGCG	0.146 µM	0.0793 µM		
UGAAAUCAUGUAGGAUAUGCAUGGCGAAGCUACGCAGAAGGACAUGAGGAUCACCCAUGUUAUAGCUACUCAGUUCGGUGGCAA			0.0385 µM	0.195 µM
GGUCGCAAGUAAGGAUAUGCCUAGGAAACCUAGGCAGAAGGUACAUGAGGAUCACCCAUGUUAACGCAAAGCGAAUAAGCGACC			0.0158 µM	0.0215 µM
CUAGCUAUCGGAGGAUAUUCAUACCGGAAACGGACAUGAGGAUCACCCAUGUGGCGAAAGCCAUGGGAGAAGGCCGAUAGCUAG	1.64 µM	0.133 µM		
AUGUUACAUGAGGAUCACCCAUGUGAGGAUAUGUGUACCGGUAAAAAAGUGUUUGGCCACAGAAGGCAUUUGGG			0.0445 µM	0.0845 µM
GGACAUGUCGUCUACAUGAGGAUCACCCAUGUCGAUAGACAUGAGGAUAUCGAUAAGAAUUGUAUCGAGAAGGCAUGCAGGUCC	0.0198 µM	0.0215 µM		
UCUUAAGGAGGAUAUACAUGAGGAUCACCCAUGUAUGACCGCAGGGCGUCCUUGUAUCGUAGAAGGCCUCGGUA			0.0333 µM	0.0436 µM
AAUAAACUCACAGGAUAUAGCAUAGGUCGCGUGUACUUACAGGCGACUAUGCUAGAAGGGUGACCACAUGAGGAUCACCCAUGU	0.887 µM	0.188 µM		

Sequence	apparent Kd [1]	apparent Kd [2]	apparent Kd [3]	apparent Kd [4]
GUAAAGUGAGGAUAUGGUAAAUUAAUUAUUAAUUAAUUAAUCCAGAAGGCACAUGAGGAUCACCCAUGUAUAUG			0.0382 µM	0.0613 µM
ACAUGAGGAUCACCCAUGUGUACAUAGGAUAUUGAGGAUUAGGGAUGUUGUUUUGGAUUUGCCCACAAGAAGGAUGAAAGUGUU	0.00968 µM	0.00868 µM		
AUAUCACAUGAGGAUCACCCAUGUCAGGAUAUGAUACUAUGUACUUCGGUACAUAGUAUCAGAAGGGAUAUGAA			0.0415 µM	0.0699 µM
GCCAUCGUAUGAGGAUAUGGCACCGAAACGGUGCCAGAAGGCAUGUCAAUAGACAUGAGGAUCACCCAUGUGUUAUCGAUGGCC	0.0849 µM	0.0117 µM		
UAGAAGUCAGGAUAUCCAGCUCGUCACUUGCGUGAUGAGUUGGAGAAGGGACAUGAGGAUCACCCAUGUAAAGA			0.0619 µM	0.0578 µM
CCAGACGUAGGAUAUACAUUUGGGUAAUCCCGCGGAAAGAUACAUGAGGAUCACCCAUGUAGAAGGGCGGUAAA			0.0311 µM	0.0211 µM
CUUUCGUGAGGAUAUCAGUAGUAAAUAAAUAAAAUUACUACUGAGAAGGCACAUGAGGAUCACCCAUGUUCCUU			0.0118 µM	0.0185 µM
GGUCGACAUGAGGAUCACCCAUGUCAGGAUAUCGUCACUGGAGCUGCGGCUCCAGUGACGAGAAGGGAUAUGAU			0.0413 µM	0.0374 µM
CUUAUGUGAGGAUAUGUACAGAAAAAACUGGGUGUAACUGUACAGAAGGCACAUGAGGAUCACCCAUGUGCAUU			0.0599 µM	0.0571 µM
GAGUCUCUAUUAGAACCGAUACGAACAUGAGGAUCACCCAUGUAGGAUAUGCUAAAAGUUGUGUUGCAGAAGGACAUUUAAUGC			0.0112 µM	0.0109 µM
UCGCUGCGAGGAUAUACAUGAGGAUCACCCAUGUACGGGUCCGGGUCUUAGUUGAUUGGUAGAAGGCGCAGUGA			0.106 µM	0.212 µM
AAAACAUGAGGAUCACCCAUGUAAAGAUCGGUUAAUAGAGGUGAGGAUAUACGAACUUAAAGGUAGUAGAAGGCACUGGGUACA	0.0471 µM	0.0355 µM		
GGAGCCGGCACCGAGGAUAUUCAUAUUAAAACAUGAGGAUCACCCAUGUAGCUCGAAAGAGCUUGGGAGAAGGCGGAUCGGCUCG	0.84 µM	0.0432 µM		
CCUCUACAUGAGGAUCACCCAUGUGAGGAUAUCUCGGAGCAGCCAAUUAAAGCGCUCCAGAGAAGGCACGUGUA			0.0179 µM	0.0252 µM
GGUACUCAAAGAGUACCAAGACGAACAUGAGGAUCACCCAUGUAGGAUAUGCUACUCAAAGAGUAGCAGAAGGACAUGUGCCUA			0.0171 µM	0.107 µM
AGGGAGUGAGGAUAUACGAAAUAAAAAGAAGGAAAAAAAGAGUAGAAGGCACAUGAGGAUCACCCAUGUGAGAA			0.022 µM	0.0195 µM
GCGUUCUUGUAGAAGGUACCUUCAACAUAUUAUAAACGCUAGACACAUGAGGAUCACCCAUGUUGUAAGGAUAUACAUGAACGC	0.0167 µM	0.0135 µM		
GUGCCUAACUAGAAGGCCGAUAGCAAAGCUAUCGGAGGAUAUGGGUUCCGGAAACGGACAUGAGGAUCACCCAUGUGGCACAAA	0.0865 µM	0.0129 µM		
CAAUUGGCACAGAAGGGUGACAUGAGGAUCACCCAUGUAGCGUGGUACUCAGGAGGAACCACGCCACAGGAUAUGUGCGGGCAC	0.0303 µM	0.0388 µM		
AAACAUGUCCGAGGAUAUCUGGAAACAUUUUCAAGAGAAGGCGGACAUGAGGAUCACCCAUGUCUCUCCUCAUCAAGUCCAAGU			0.00847 µM	0.0462 µM
CUAUGUUAGCAGGAUAUGCCAUUAUUCCUUUUCGCAGAAGGGCUUACAUGAGGAUCACCCAUGUUACAUUUCUU			0.0124 µM	0.0175 µM
UUGUUCCAUGUAGGAUAUGCAUAUUCUUAUUAUGCAGAAGGACAUGAGGAUCACCCAUGUAUGUUAUUAUUAUAUGUUACAUGU			0.0723 µM	0.392 µM
AAGAGUGCAGGAUAUACUUGGUAGGGCGGGUGGAUGGUUUGACAUGAGGAUCACCCAUGUAGAAGGGCAGAGAG			0.0387 µM	0.0276 µM
GAUUCGCGUGAGAAGGACAUGAGGAUCACCCAUGUAGGAUAUCACGGUCCUUAGAGGAUUUCAAACCGUACUGGGUCAUAGUGU	0.0152 µM	0.0067 µM		
AUGGAUACCACAGGAUAUGCCCGGGAUACCCGGGCAGAAGGGUGGUCCAUCCUAUGUAAAUACAUGAGGAUCACCCAUGUGUCC	0.351 µM	0.257 µM		
GCGCAAGCAUGAGGAUAUGUAUUAAAUAAUAAUACAGAAGGCAUGUCAAAUGACAUGAGGAUCACCCAUGUUGGCAAAAUGCGC	0.0458 µM	0.0105 µM		
UAGUGAUUGCAAGGAUAUGCUUAUGUUUAAUUUUAUUUAUUAUCUAACAUGAGGAUCACCCAUGUGCAGAAGGUGCUUGAUUUG	0.0634 µM	0.0534 µM		
